# In ChEMBL document CHEMBL1641514, “Drug metabolism-based design, synthesis, and bioactivities of 1-(2,6-dimethylphenoxy)-2-(3,4-dimethoxyphenylethylamino)propane hydrochloride (DDPH) analogs as α₁-adrenoceptors antagonists” (Bioorg Med Chem, 2011):
# Assays:
# Rattus norvegicus [1] = assay: Antihypertensive activity in Sprague-Dawley rat assessed as time duration of hypotensive response at 5 mg/kg, iv
# Rattus norvegicus [2] = assay: Antihypertensive activity in Sprague-Dawley rat assessed as change in mean arterial pressure at 5 mg/kg, iv
# [3] = target: T1, Adrenergic receptor alpha-1 (Rattus norvegicus, UniProt P15823+P23944+P43140); assay: Antagonist activity at alpha1 adrenergic receptor in Sprague-Dawley rat anococcygeus smooth muscle assessed as inhibition of phenylepinephrine-induced muscle contraction treated 20 mins before phenylepinephrine challenge; type: functional
# T1 sequence (P15823 whole entry): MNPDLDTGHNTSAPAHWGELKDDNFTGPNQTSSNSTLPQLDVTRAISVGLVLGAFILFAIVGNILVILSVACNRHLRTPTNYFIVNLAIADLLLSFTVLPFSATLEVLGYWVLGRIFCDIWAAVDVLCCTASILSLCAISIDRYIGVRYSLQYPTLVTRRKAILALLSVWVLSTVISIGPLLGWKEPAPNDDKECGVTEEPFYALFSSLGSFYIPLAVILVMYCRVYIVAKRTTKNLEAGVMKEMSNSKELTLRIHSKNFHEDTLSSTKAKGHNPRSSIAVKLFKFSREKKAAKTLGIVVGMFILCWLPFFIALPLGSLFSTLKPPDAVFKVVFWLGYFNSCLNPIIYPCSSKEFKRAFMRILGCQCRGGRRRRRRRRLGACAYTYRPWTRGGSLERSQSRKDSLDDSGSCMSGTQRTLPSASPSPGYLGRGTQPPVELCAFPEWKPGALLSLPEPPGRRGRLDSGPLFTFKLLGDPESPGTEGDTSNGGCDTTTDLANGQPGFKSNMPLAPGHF
# T1 sequence (P23944 whole entry): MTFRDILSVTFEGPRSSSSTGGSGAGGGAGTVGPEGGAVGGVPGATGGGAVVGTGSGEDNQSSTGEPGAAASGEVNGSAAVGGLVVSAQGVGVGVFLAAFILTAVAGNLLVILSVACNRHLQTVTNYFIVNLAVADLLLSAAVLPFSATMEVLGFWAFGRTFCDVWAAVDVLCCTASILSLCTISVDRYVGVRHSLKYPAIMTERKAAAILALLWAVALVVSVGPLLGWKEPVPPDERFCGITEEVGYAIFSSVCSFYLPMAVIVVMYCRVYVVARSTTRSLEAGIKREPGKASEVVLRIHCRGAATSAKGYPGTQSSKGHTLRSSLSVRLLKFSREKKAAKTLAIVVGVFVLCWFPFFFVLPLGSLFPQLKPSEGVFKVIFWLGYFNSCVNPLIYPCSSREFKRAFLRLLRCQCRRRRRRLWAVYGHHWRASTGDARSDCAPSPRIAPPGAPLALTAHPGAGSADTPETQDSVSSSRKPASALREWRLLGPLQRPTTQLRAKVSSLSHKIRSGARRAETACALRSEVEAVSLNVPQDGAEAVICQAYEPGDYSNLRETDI
# T1 sequence (P43140 whole entry): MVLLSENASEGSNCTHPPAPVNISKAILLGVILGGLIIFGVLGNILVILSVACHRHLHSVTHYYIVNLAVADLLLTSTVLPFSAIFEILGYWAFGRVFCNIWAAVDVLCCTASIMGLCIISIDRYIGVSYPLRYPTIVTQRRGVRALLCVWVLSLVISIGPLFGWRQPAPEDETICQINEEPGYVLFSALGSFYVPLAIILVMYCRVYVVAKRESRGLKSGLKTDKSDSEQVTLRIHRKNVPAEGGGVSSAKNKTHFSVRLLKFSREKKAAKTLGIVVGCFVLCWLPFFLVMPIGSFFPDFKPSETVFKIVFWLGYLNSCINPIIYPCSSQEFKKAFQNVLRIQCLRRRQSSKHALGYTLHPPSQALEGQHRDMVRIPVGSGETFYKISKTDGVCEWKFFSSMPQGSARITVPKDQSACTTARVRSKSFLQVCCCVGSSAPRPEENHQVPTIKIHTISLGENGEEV
# Outline: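 Male Sprague–Dawley rats (300–350 g) killed by cervical dislocation. Anococcygeus muscle mounted in a 20 mL bath of Krebs solution (pH 7.4), 37 °C, gassed with 5% CO₂/95% O₂. Resting tension 1.0 g. Equilibrated 1 h with Krebs renewal every 20 min. Cocaine, hydrocortisone and propranolol then added. pA₂ read out.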
# Rattus norvegicus [4] = assay: Antihypertensive activity in Sprague-Dawley rat assessed as change in systolic arterial pressure at 5 mg/kg, iv
# Rattus norvegicus [5] = assay: Antihypertensive activity in Sprague-Dawley rat assessed as change in diastolic arterial pressure at 5 mg/kg, iv
# Rattus norvegicus [6] = assay: Antihypertensive activity in Sprague-Dawley rat assessed as change in heart rate at 5 mg/kg, iv
pA2 [3],SMILES,Time (Rattus norvegicus [1]) [min],Activity (Rattus norvegicus [2]) [%],Activity (Rattus norvegicus [4]) [%],Activity (Rattus norvegicus [5]) [%],Activity (Rattus norvegicus [6]) [%]
8.6,COc1cc(CCNC(C)COc2c(C)cc(Cl)cc2C)ccc1O.Cl (configuration not stated),61,-20.2,-12.1,-25.1,-6.6
8.18,COc1ccc(CCNC(C)COc2c(C)cc(Cl)cc2C)cc1OC.Cl (configuration not stated),34,-15.9,-13.3,-18.5,-8.78
5.61,COc1ccc(CCNC(C)COc2c(C)cc(C#N)cc2C)cc1O.Cl (configuration not stated),4,-11,-8.2,-14.2,-6.4
6.65,COc1cc(CCNC(C)COc2c(C)cc(C#N)cc2C)ccc1O.Cl (configuration not stated),6,-24.9,-17.3,-29.61,-2.33
7.25,COc1ccc(CCNC(C)COc2c(C)cc(C)cc2C)cc1OC.Cl (configuration not stated),33,-27.86,-19.03,-28.23,-16.3
6.93,COc1ccc(CCNC(C)COc2c(C)cc(Br)cc2C)cc1OC.Cl (configuration not stated),12,-8.5,-9.2,-7.8,-8.3
8.07,COc1ccc(CCNC(C)COc2c(C)cccc2C)cc1OC.Cl (configuration not stated),120,-30.4,-19.79,-26,-16.04
8.86,COc1cc(CCNC(C)COc2c(C)cc(C)cc2C)ccc1O.Cl (configuration not stated),205,-45.92,-36.45,-48.99,-23.52
8.02,COc1cc(CCNC(C)COc2c(C)ccc(C)c2C)ccc1O.Cl (configuration not stated),80,-14.6,-7.9,-20.5,-0.96
7.71,COc1ccc(CCNC(C)COc2c(C)ccc(C)c2C)cc1OC.Cl (configuration not stated),57,-27.1,-17.4,-34.2,-16.6
7.02,COc1ccc(CCNC(C)COc2c(C)cc(Br)cc2C)cc1O.Cl (configuration not stated),4,-7.5,-3.5,-12.8,-2.3
9.94,COc1cc(CCNC(C)COc2c(C)cc(Br)cc2C)ccc1O.Cl (configuration not stated),23,-15.5,-7.6,-19.1,-1.7
